Calls of active or inactive are those of the source. The calls are words filed in the database; no cut-off is given here.
Columns and labels:
[1] = system: CCRF-CEM; assay: Cytotoxicity against human taxol-resistant CCRF-CEM cells after 72 hrs by XTT assay; assay type: functional, cell-based
In short: (§1)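 CCRF-CEM and its Taxol- and vinblastine-resistant sublines were incubated 72 h, then given phenazine methosulfate-XTT for 6 h at 37 °C. Absorbance was read at 450 and 630 nm. IC50 came from median-effect analysis of dose-effect data at six or seven concentrations.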

[2] = system: CCRF-CEM; assay: Cytotoxicity against human CCRF-CEM cells after 72 hrs by XTT assay; assay type: functional, cell-based; in short: as §1
[3] = system: Mus musculus; assay: Toxicity in human MX1 cells xenografted athymic nude Swiss mouse assessed as mouse mortality at 50 and 60 mg/kg, iv every two days for three times followed by 70 mg/kg, iv every two days for two times; assay type: organism-based; details: in vivo
[4] = system: MX1; assay: Antitumor activity against human MX1 cells xenografted in athymic nude Swiss mouse assessed as tumor growth inhibition at 50 and 60 mg/kg, iv every two days for three times followed by 70 mg/kg, iv every two days for two times relative to control; assay type: functional; design: scale not given: the % may be the effect or the level left
[5] = system: CCRF-CEM; assay: Cytotoxicity against human vinblastine-resistant CCRF-CEM cells after 72 hrs by XTT assay; assay type: functional, cell-based; in short: as §1
[6] = system: CCRF-CEM; assay: Ratio of IC50 for human vinblastine-resistant CCRF-CEM cells to IC50 for human CCRF-CEM cells; assay type: functional
[7] = system: HCT-116; assay: Cytotoxicity against human HCT116 cells after 72 hrs by SRB assay; assay type: functional, cell-based; details: HCT-116, 72 h
In short: (§2)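 MX-1 and HCT-116 solid tumor cells were exposed 72 h, with growth read by SRB staining on a microplate spectrophotometer. IC50 came from median-effect analysis of dose-effect data at six or seven concentrations.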

[8] = system: Mus musculus; assay: Toxicity in human MX1 cells xenografted athymic nude Swiss mouse assessed as body weight loss at 50 and 60 mg/kg, iv every two days for three times followed by 70 mg/kg, iv every two days for two times relative to control; assay type: organism-based; details: in vivo
[9] = system: MX1; assay: Cytotoxicity against human MX1 cells after 72 hrs by SRB assay; assay type: functional, cell-based; details: MX1, 72 h; in short: as §2
[10] = system: CCRF-CEM; assay: Ratio of IC50 for human taxol-resistant CCRF-CEM cells to IC50 for human CCRF-CEM cells; assay type: functional
[11] = system: Mus musculus; assay: Toxicity in human MX1 cells xenografted athymic nude Swiss mouse assessed as body weight loss at 30 mg/kg, iv every two days for three times followed by 40 mg/kg, iv every two days for 5 times relative to control; assay type: organism-based; details: in vivo
[12] = system: PC-3; assay: Anticancer activity against human PC3 cells xenografted in athymic nude Swiss mouse assessed as tumor growth inhibition at 55 mg/kg, iv every two days for six times relative to control; assay type: functional; design: scale not given: the % may be the effect or the level left
[13] = Cytotoxicity against human H1299 cells after 72 hrs by Alamar blue assay; assay type: functional, cell-based; details: NCI-H1299, 72 h
In short: (§3)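 H1299 and PC3 cells were exposed 72 h, then given Alamar blue for 6 h at 37 °C. Absorbance was read at 570 and 600 nm. IC50 came from median-effect analysis of dose-effect data at six or seven concentrations.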

[14] = system: Mus musculus; assay: Toxicity in human PC3 cells xenografted athymic nude Swiss mouse assessed as mouse mortality at 55 mg/kg, iv every two days for six times; assay type: organism-based, PC-3; design: dose 55 mg/kg, route intravenous; details: in vivo
[15] = system: PC-3; assay: Cytotoxicity against human PC3 cells after 72 hrs by Alamar blue assay; assay type: functional, cell-based; details: PC-3, 72 h; in short: as §3
[16] = system: MX1; assay: Antitumor activity against human MX1 cells xenografted in athymic nude Swiss mouse assessed as tumor growth inhibition at 30 mg/kg, iv every two days for three times followed by 40 mg/kg, iv every two days for 5 times relative to control; assay type: functional; design: scale not given: the % may be the effect or the level left
[17] = system: Mus musculus; assay: Toxicity in human MX1 cells xenografted athymic nude Swiss mouse assessed as mouse mortality at 30 mg/kg, iv every two days for three times followed by 40 mg/kg, iv every two days for 5 times; assay type: organism-based; details: in vivo
[18] = system: Nucleic Acid; assay: Induction of pEGFP-N1 plasmid DNA interstrand cross-linking at 1 to 20 uM by alkaline agarose gel shift assay; assay type: nucleic-acid assay
In short: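 pEGFP-N1 plasmid DNA (1500 ng) was incubated with compound (1, 10, 20 μM) in 3 mM NaCl/1 mM sodium phosphate pH 7.4/1 mM EDTA for 2 h at 37 °C. It was then BamHI-linearized, ethanol-precipitated and denatured in 0.5 N NaOH-10 mM EDTA. Samples were run on a 0.8% alkaline agarose gel at 4 °C, 18 V for 22 h, stained with ethidium bromide.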

[19] = system: Mus musculus; assay: Toxicity in human PC3 cells xenografted athymic nude Swiss mouse assessed as body weight loss at 55 mg/kg, iv every two days for six times relative to control; assay type: organism-based, PC-3; design: dose 55 mg/kg, route intravenous; details: in vivo

In the case of `O=C(Nc1ccc(N(CCCl)CCCl)cc1)Nc1ccc2ncnc(Nc3ccc(F)c(Cl)c3)c2c1`, the IC50 [1] is reported as 1160 nM, the IC50 [2] is reported as 1000 nM and the Activity [3] is reported as “Non-toxic”. For the same compound, the Activity [4] was 72%, the IC50 [5] was 1140 nM and the “Ratio IC50” value [6] was 1.14. The IC50 [7] was 3360 nM, the Activity [8] was 5% and the IC50 [9] was 5380 nM. For the same compound, the “Ratio IC50” value [10] was 1.16.

`O=C(Nc1ccc(N(CCCl)CCCl)cc1)Nc1ccc2ncnc(Nc3cccc(Cl)c3F)c2c1` gave an IC50 [1] of 1550 nM, an Activity [11] of 6% and an IC50 [2] of 750 nM. It also gave an Activity [12] of 69%, an IC50 [13] of 5520 nM and an IC50 [5] of 1040 nM. For the same compound, the “Ratio IC50” value [6] was 1.39, the Activity [14] was “Non-toxic” and the IC50 [7] was 3840 nM. The IC50 [15] was 6290 nM, the IC50 [9] was 4550 nM and the “Ratio IC50” value [10] was 2.07. The Activity [16] was 52%, the Activity [17] was “Non-toxic” and the Activity [18] was “Active”. The Activity [19] was 6%.
